ChEMBL document CHEMBL1212840, “Lysine N(epsilon)-trimethylation, a tool for improving the selectivity of antimicrobial peptides” (J Med Chem, 2010)
Square brackets hold non-standard residues; d marks the D form. Peptide text beside a SMILES is read from it. Lys(Me3) = C[N+](C)(C)CCCC[C@H](N)C(=O)O

What was measured:
[1] = Selectivity index, ratio of HC50 for sheep erythrocyte to MIC50 for Acinetobacter baumannii ATCC 19606 ATCC 19606; type: functional
[2] = system: Leishmania pifanoi; assay: Antileishmanial activity against Leishmania pifonoi MHOM/VE/60/LTrod promastigotes after 72 hrs by MTT assay; type: functional, organism-based
[3] = system: Staphylococcus aureus; assay: Antimicrobial activity against Staphylococcus aureus CECT 240 by turbidimetry; type: functional
[4] = Selectivity index, ratio of HC50 for sheep erythrocyte to MIC50 for Staphylococcus aureus CECT 240; type: functional
[5] = system: Leishmania donovani; assay: Antileishmanial activity against Leishmania donovani MHOM/SD/001S-2D promastigotes after 4 hrs by MTT assay
[6] = Selectivity index, ratio of IC50 for sheep erythrocyte to LC50 for Leishmania pifanoi MHOM/VE/60/LTrod amastigotes
How it was run: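 SI = HC50/LC50. HC50 comes from sheep erythrocytes (2 × 10^7 cells/mL in Hank's, 4 h, 37 °C, hemoglobin at 550 nm, 0.1% Triton X-100 as full lysis). For LC50, L. pifanoi axenic amastigotes at 2 × 10^7/mL in Hank's + 20 mM glucose get peptide for 4 h at 32 °C. An aliquot is then regrown in complete medium for 96 h at 32 °C.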

[7] = system: Acinetobacter baumannii; assay: Antimicrobial activity against Acinetobacter baumannii ATCC 19606 ATCC 19606 by turbidimetry; type: functional
[8] = system: Leishmania donovani; assay: Antileishmanial activity against Leishmania donovani MHOM/SD/001S-2D promastigotes after 72 hrs by MTT assay; type: functional, organism-based
How it was run: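 L. donovani promastigotes (strain MHOM/SD/00/1S-2D) are harvested at late exponential phase and washed in Hank's + 20 mM D-glucose, pH 7.2. They are treated with peptide at 2 × 10^7 parasites/mL for 4 h at 26 °C. A 20 μL aliquot then goes into complete medium for 72 h at 26 °C to let survivors proliferate. LC50 is 50% inhibition of proliferation. Triplicates, repeated at least twice.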

[9] = system: Leishmania pifanoi; assay: Antileishmanial activity against Leishmania pifonoi MHOM/VE/60/LTrod amastigotes after 4 hrs by MTT assay
[10] = Selectivity index, ratio of IC50 for sheep erythrocyte to LC50 for Leishmania donovani MHOM/SD/001S-2D promastigotes
How it was run: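 SI = HC50/LC50. For HC50, washed sheep erythrocytes at 2 × 10^7 cells/mL in Hank's are exposed to peptide for 4 h at 37 °C. Hemoglobin in the supernatant is read at 550 nm; 0.1% Triton X-100 gives full lysis, and HC50 is 50% release.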

[11] = Toxicity in sheep erythrocyte assessed as hemolysis; type: cell-based, Ovis aries; conditions: sheep erythrocytes
How it was run: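 Washed sheep erythrocytes at 2 107 cells/mL in Hank's medium were exposed to peptide for 4 h at 37 °C, then spun (5 min, 4 °C). Hemoglobin in the supernatant was read at 550 nm. HC50 is the peptide concentration releasing 50% of the hemoglobin freed by 0.1% Triton X-100.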

Row | Compound | Selectivity Index [1] | LC50 [2] | MIC50 [3] | Selectivity Index [4] | IC50 [5] | Selectivity Index [6] | MIC50 [7] | LC50 [8] | IC50 [9] | Selectivity Index [10] | HC50 [11]
1 | CC[C@H](C)[C@H](NC(=O)[C@H](CCCC[N+](C)(C)C)NC(=O)[C@H](CCCC[N+](C)(C)C)NC(=O)[C@H](Cc1ccccc1)NC(=O)[C@H](CC(C)C)NC(=O)[C@H](CCCCN)NC(=O)[C@H](Cc1c[nH]c2ccccc12)NC(=O)[C@@H](N)CCCCN)C(=O)NCC(=O)N[C@@H](C)C(=O)N[C@H](C(=O)N[C@@H](CC(C)C)C(=O)N[C@@H](CCCCN)C(=O)N[C@H](C(=O)N[C@@H](CC(C)C)C(N)=O)C(C)C)C(C)C.[Cl-].[Cl-] (H-KWKLF[Lys(Me3)][Lys(Me3)]IGAVLKVL-NH2) | 51.5 | 27 µM | 10.7 µM | 12.5 | 6.1 µM | 4.9 | 2.6 µM | 5.3 µM | 9.2 µM | 25.3 | 134 µM
2 | CC[C@H](C)[C@H](NC(=O)[C@H](CCCCN)NC(=O)[C@H](CCCC[N+](C)(C)C)NC(=O)[C@H](Cc1ccccc1)NC(=O)[C@H](CC(C)C)NC(=O)[C@H](CCCCN)NC(=O)[C@H](Cc1c[nH]c2ccccc12)NC(=O)[C@@H](N)CCCCN)C(=O)NCC(=O)N[C@@H](C)C(=O)N[C@H](C(=O)N[C@@H](CC(C)C)C(=O)N[C@@H](CCCCN)C(=O)N[C@H](C(=O)N[C@@H](CC(C)C)C(N)=O)C(C)C)C(C)C.[Cl-] (H-KWKLF[Lys(Me3)]KIGAVLKVL-NH2) | 112.2 | 16.3 µM | 4.6 µM | 34.3 | 3.7 µM | 9.6 | 1.4 µM | 1.7 µM | 13.4 µM | 92.7 | 158 µM
3 | CC[C@H](C)[C@H](NC(=O)[C@H](CCCC[N+](C)(C)C)NC(=O)[C@H](CCCC[N+](C)(C)C)NC(=O)[C@H](Cc1ccccc1)NC(=O)[C@H](CC(C)C)NC(=O)[C@H](CCCC[N+](C)(C)C)NC(=O)[C@H](Cc1c[nH]c2ccccc12)NC(=O)[C@@H](N)CCCC[N+](C)(C)C)C(=O)NCC(=O)N[C@@H](C)C(=O)N[C@H](C(=O)N[C@@H](CC(C)C)C(=O)N[C@@H](CCCC[N+](C)(C)C)C(=O)N[C@H](C(=O)N[C@@H](CC(C)C)C(N)=O)C(C)C)C(C)C (H-[Lys(Me3)]W[Lys(Me3)]LF[Lys(Me3)][Lys(Me3)]IGAVL[Lys(Me3)]VL-NH2) | – | > 50 µM | > 30 µM | – | > 50 µM | – | > 30 µM | > 50 µM | > 50 µM | – | > 200 µM
4 | CC[C@H](C)[C@H](NC(=O)[C@H](CCCCN)NC(=O)[C@H](CCCCN)NC(=O)[C@H](Cc1ccccc1)NC(=O)[C@H](CC(C)C)NC(=O)[C@H](CCCCN)NC(=O)[C@H](Cc1c[nH]c2ccccc12)NC(=O)[C@@H](N)CCCC[N+](C)(C)C)C(=O)NCC(=O)N[C@@H](C)C(=O)N[C@H](C(=O)N[C@@H](CC(C)C)C(=O)N[C@@H](CCCCN)C(=O)N[C@H](C(=O)N[C@@H](CC(C)C)C(N)=O)C(C)C)C(C)C.[Cl-] (H-[Lys(Me3)]WKLFKKIGAVLKVL-NH2) | 59.4 | 6.4 µM | 3.4 µM | 22.7 | 3.9 µM | 12 | 1.3 µM | 2.8 µM | 6 µM | 27.6 | 77.2 µM
5 | CC[C@H](C)[C@H](NC(=O)[C@H](CCCCN)NC(=O)[C@H](CCCC[N+](C)(C)C)NC(=O)[C@H](Cc1ccccc1)NC(=O)[C@H](CC(C)C)NC(=O)[C@H](CCCC[N+](C)(C)C)NC(=O)[C@H](Cc1c[nH]c2ccccc12)NC(=O)[C@@H](N)CCCCN)C(=O)NCC(=O)N[C@@H](C)C(=O)N[C@H](C(=O)N[C@@H](CC(C)C)C(=O)N[C@@H](CCCCN)C(=O)N[C@H](C(=O)N[C@@H](CC(C)C)C(N)=O)C(C)C)C(C)C.[Cl-].[Cl-] (H-KW[Lys(Me3)]LF[Lys(Me3)]KIGAVLKVL-NH2) | 58.6 | 16.5 µM | 6.2 µM | 18.9 | 5.1 µM | 7.1 | 2 µM | 6.7 µM | 7.4 µM | 17.4 | 117 µM
6 | CC[C@H](C)[C@H](NC(=O)[C@H](CCCCN)NC(=O)[C@H](CCCCN)NC(=O)[C@H](Cc1ccccc1)NC(=O)[C@H](CC(C)C)NC(=O)[C@H](CCCC[N+](C)(C)C)NC(=O)[C@H](Cc1c[nH]c2ccccc12)NC(=O)[C@@H](N)CCCC[N+](C)(C)C)C(=O)NCC(=O)N[C@@H](C)C(=O)N[C@H](C(=O)N[C@@H](CC(C)C)C(=O)N[C@@H](CCCCN)C(=O)N[C@H](C(=O)N[C@@H](CC(C)C)C(N)=O)C(C)C)C(C)C.[Cl-].[Cl-] (H-[Lys(Me3)]W[Lys(Me3)]LFKKIGAVLKVL-NH2) | 30 | 24.8 µM | 8 µM | 13.1 | 12.8 µM | 4.2 | 3.5 µM | 15.5 µM | 16.2 µM | 6.7 | 105 µM
7 | CC[C@H](C)[C@H](NC(=O)[C@H](CCCCN)NC(=O)[C@H](CCCCN)NC(=O)[C@H](Cc1ccccc1)NC(=O)[C@H](CC(C)C)NC(=O)[C@H](CCCCN)NC(=O)[C@H](Cc1c[nH]c2ccccc12)NC(=O)[C@@H](N)CCCCN)C(=O)NCC(=O)N[C@@H](C)C(=O)N[C@H](C(=O)N[C@@H](CC(C)C)C(=O)N[C@@H](CCCC[N+](C)(C)C)C(=O)N[C@H](C(=O)N[C@@H](CC(C)C)C(N)=O)C(C)C)C(C)C.[Cl-] (H-KWKLFKKIGAVL[Lys(Me3)]VL-NH2) | 74.9 | 11.6 µM | 4.4 µM | 35.8 | 3.5 µM | 13.5 | 2.1 µM | 2.5 µM | 10.1 µM | 63 | 157 µM
8 | CC[C@H](C)[C@H](NC(=O)[C@H](CCCC[N+](C)(C)C)NC(=O)[C@H](CCCCN)NC(=O)[C@H](Cc1ccccc1)NC(=O)[C@H](CC(C)C)NC(=O)[C@H](CCCCN)NC(=O)[C@H](Cc1c[nH]c2ccccc12)NC(=O)[C@@H](N)CCCCN)C(=O)NCC(=O)N[C@@H](C)C(=O)N[C@H](C(=O)N[C@@H](CC(C)C)C(=O)N[C@@H](CCCCN)C(=O)N[C@H](C(=O)N[C@@H](CC(C)C)C(N)=O)C(C)C)C(C)C.[Cl-] (H-KWKLFK[Lys(Me3)]IGAVLKVL-NH2) | 86.3 | 12.1 µM | 7.2 µM | 22.8 | 3.7 µM | 13.5 | 1.9 µM | 2.3 µM | 11.4 µM | 71.3 | 164 µM
9 | CC[C@H](C)[C@H](NC(=O)[C@H](CCCCN)NC(=O)[C@H](CCCCN)NC(=O)[C@H](Cc1ccccc1)NC(=O)[C@H](CC(C)C)NC(=O)[C@H](CCCC[N+](C)(C)C)NC(=O)[C@H](Cc1c[nH]c2ccccc12)NC(=O)[C@@H](N)CCCCN)C(=O)NCC(=O)N[C@@H](C)C(=O)N[C@H](C(=O)N[C@@H](CC(C)C)C(=O)N[C@@H](CCCCN)C(=O)N[C@H](C(=O)N[C@@H](CC(C)C)C(N)=O)C(C)C)C(C)C.[Cl-] (H-KW[Lys(Me3)]LFKKIGAVLKVL-NH2) | 50.3 | 8.2 µM | 2.4 µM | 35.7 | 3.3 µM | 10.4 | 1.7 µM | 3.1 µM | 9.4 µM | 27.6 | 85.6 µM
10 | H-KWKLFKKIGAVLKVL-NH2 | 36.5 | 4.5 µM | 2.9 µM | 13.8 | 1.8 µM | 8.9 | 1.1 µM | 1.5 µM | 4.3 µM | 26.8 | 40.2 µM
